In general, Ki refers to the equilibrium dissociation constant of an inhibitor or competing ligand from its target. High values mean weaker binding, low ones tighter binding. Broadly, the clearance is the volume of plasma or blood freed of the substance per unit of time. Read a high clearance as a high capacity for elimination. As usually defined, the bioavailability is the share of a dose that reaches the circulation, judged against a reference dose that is usually intravenous. Lower therefore signals poor availability.

The text below walks through data of ChEMBL document CHEMBL1134050, “Phenyl benzenesulfonamides are novel and selective 5-HT6 antagonists: identification of N-(2,5-dibromo-3-fluorophenyl)-4-methoxy-3-piperazin-1-ylbenzenesulfonamide (SB-357134)” (Bioorg Med Chem Lett, 2001).

The target of data set [1] is T1, 5-hydroxytryptamine receptor 1A (Homo sapiens, UniProt P08908).
T1 sequence (P08908 whole entry): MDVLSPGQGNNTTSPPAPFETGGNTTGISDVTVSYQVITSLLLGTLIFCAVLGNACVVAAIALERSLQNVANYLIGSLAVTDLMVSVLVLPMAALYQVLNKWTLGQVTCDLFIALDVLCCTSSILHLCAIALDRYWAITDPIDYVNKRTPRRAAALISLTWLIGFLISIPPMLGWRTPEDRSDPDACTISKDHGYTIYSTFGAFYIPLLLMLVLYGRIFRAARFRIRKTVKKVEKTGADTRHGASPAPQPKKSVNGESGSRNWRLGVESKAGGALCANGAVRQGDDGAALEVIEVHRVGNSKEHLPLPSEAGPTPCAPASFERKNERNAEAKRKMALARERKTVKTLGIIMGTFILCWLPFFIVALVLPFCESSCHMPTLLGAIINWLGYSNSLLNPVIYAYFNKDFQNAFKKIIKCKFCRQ
The data set can be described thus: Compound was evaluated for binding affinity against human cloned 5-hydroxytryptamine 1A receptor in HEK 293 cells using [3H]8-OH-DPAT as the radioligand. It is filed as cell-based, HEK293. The method, boiled down:
(§1)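 Radioligand binding to human cloned receptors: 5-HT1A in HEK 293 cells with [3H]-8-OH-DPAT; 5-HT1B and 5-HT1E in CHO cells with [3H]-5-HT; 5-HT2B in HEK 293 cells with [3H]-5-HT; D2 and D3 in CHO cells with [125I]-iodosulpride. Values are the mean of at least two determinations, each within 0.2 log unit of the mean.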

Data set [2] addresses 5-hydroxytryptamine receptor 1D (Homo sapiens, UniProt P28221). The data set can be described thus: Compound was evaluated for binding affinity against human cloned 5-hydroxytryptamine 1D receptor in CHO cells using [3H]5-HT as the radioligand. It counts as cell-based.
In the next data set the target is D(3) dopamine receptor (Homo sapiens, UniProt P35462). Briefly: Compound was evaluated for binding affinity against Dopamine receptor D3 in CHO cells using [125I]iodosulpiride as the radioligand. It counts as cell-based. The method, boiled down: as §1
D(3) dopamine receptor, sequence (P35462 whole entry): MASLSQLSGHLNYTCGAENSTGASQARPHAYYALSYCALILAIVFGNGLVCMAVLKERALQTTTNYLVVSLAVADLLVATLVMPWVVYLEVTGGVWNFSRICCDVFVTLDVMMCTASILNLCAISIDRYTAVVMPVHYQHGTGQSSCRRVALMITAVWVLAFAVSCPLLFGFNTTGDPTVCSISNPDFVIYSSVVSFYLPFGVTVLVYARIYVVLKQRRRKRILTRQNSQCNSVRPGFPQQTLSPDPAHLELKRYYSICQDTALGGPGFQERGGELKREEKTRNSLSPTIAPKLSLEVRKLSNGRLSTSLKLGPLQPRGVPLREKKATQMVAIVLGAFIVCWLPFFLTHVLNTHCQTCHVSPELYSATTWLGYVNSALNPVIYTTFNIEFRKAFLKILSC
The target in data set [3] is T2, Alpha-1B adrenergic receptor (Homo sapiens, UniProt P35368).
T2 sequence (P35368 whole entry): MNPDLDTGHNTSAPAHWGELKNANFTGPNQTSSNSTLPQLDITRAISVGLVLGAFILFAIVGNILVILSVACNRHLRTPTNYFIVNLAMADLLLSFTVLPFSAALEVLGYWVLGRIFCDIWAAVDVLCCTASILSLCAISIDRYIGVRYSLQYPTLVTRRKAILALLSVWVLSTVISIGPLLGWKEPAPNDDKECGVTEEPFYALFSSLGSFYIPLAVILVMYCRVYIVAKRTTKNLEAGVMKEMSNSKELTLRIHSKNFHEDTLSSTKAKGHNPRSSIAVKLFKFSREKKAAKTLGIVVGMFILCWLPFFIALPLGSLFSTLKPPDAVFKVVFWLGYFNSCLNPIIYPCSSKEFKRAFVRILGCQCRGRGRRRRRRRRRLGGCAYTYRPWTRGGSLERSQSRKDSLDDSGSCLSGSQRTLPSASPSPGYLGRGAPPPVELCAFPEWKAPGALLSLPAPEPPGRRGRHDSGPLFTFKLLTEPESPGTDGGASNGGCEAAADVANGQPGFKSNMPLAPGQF
Briefly: Compound was evaluated for binding affinity against Alpha-1B adrenergic receptor.

In data set [4] the target is 5-hydroxytryptamine receptor 2B (Homo sapiens, UniProt P41595). Briefly: Compound was evaluated for binding affinity against human cloned 5-HT2B receptor in HEK 293 cells using [3H]5-HT as the radioligand. It counts as cell-based, HEK293. The method, boiled down:
as §1

In data set [5] the target is T3, 5-hydroxytryptamine receptor 1F (Homo sapiens, UniProt P30939).
T3 sequence (P30939 whole entry): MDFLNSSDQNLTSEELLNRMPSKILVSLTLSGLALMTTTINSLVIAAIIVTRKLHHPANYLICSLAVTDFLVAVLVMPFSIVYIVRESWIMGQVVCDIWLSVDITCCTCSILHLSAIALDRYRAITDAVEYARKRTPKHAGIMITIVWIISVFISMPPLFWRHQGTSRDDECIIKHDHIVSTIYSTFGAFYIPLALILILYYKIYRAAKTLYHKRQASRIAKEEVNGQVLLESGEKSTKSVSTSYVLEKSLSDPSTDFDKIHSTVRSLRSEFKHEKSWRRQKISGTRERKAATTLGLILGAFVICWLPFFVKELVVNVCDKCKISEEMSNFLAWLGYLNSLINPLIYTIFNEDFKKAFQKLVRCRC
Briefly: Compound was evaluated for binding affinity against human cloned 5-hydroxytryptamine 1F receptor in CHO cells using [3H]-5-HT as the radioligand. It is filed as cell-based.

Data set [6] addresses 5-hydroxytryptamine receptor 1E (Homo sapiens, UniProt P28566). Briefly: Compound was evaluated for binding affinity against human cloned 5-hydroxytryptamine 1E receptor in CHO cells using [3H]5-HT as the radioligand. It is filed as cell-based. The method, boiled down: as §1
Data set [7] deals with 5-hydroxytryptamine receptor 2A (Homo sapiens, UniProt P28223). The data set can be described thus: Compound was evaluated for binding affinity against human cloned 5-hydroxytryptamine 2A receptor in HEK 293 cells using [3H]ketanserin as the radioligand. It is filed as cell-based, HEK293.
5-hydroxytryptamine receptor 2A, sequence (P28223 whole entry, the tested form may be a part): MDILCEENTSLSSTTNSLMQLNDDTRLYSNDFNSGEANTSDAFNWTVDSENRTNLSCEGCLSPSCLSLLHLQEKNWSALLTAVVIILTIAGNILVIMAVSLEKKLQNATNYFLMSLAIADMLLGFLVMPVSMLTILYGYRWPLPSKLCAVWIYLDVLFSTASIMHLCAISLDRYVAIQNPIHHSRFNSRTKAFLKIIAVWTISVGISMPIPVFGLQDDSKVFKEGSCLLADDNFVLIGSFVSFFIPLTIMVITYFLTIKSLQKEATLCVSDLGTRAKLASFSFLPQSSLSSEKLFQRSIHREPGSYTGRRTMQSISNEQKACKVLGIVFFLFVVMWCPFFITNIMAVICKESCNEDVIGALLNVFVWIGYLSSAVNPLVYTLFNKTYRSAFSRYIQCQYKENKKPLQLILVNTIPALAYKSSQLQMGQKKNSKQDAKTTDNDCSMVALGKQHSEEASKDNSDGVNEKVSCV
The species entered for data set [8] is Rattus norvegicus. Briefly: Blood: Brain distribution ratio is determined in rat. It is filed as ADME, organism-based. The essentials: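 Rats received iv infusion for 8 h, and the brain:blood ratio was taken at steady state.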
Data set [9] concerns the target 5-hydroxytryptamine receptor 4 (Homo sapiens, UniProt Q13639). Briefly: Compound was evaluated for the binding affinity against human cloned 5-hydroxytryptamine 4 receptor in HeLa cells using [3H]-LSD as the radioligand. It counts as cell-based.
A further data set concerns the target D(2) dopamine receptor (Homo sapiens, UniProt P14416). Briefly: Compound was evaluated for binding affinity against Dopamine receptor D2 in CHO cells using [125I]iodosulpiride as the radioligand. It counts as cell-based. The method, boiled down: as §1
Data set [10] has as its target T4, 5-hydroxytryptamine receptor 2C (Homo sapiens, UniProt P28335).
T4 sequence (P28335 whole entry): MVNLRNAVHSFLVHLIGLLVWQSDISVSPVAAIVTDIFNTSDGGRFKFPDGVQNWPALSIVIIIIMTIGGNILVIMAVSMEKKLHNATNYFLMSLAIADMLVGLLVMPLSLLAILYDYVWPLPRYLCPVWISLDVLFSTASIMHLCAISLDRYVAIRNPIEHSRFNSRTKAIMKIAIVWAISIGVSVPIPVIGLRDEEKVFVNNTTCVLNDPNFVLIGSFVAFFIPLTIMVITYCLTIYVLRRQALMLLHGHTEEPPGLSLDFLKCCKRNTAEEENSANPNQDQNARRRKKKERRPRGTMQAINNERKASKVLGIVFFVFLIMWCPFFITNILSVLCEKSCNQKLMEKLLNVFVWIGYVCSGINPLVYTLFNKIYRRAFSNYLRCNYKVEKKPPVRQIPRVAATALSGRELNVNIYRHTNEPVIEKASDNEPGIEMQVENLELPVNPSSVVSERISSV
The data set can be described thus: Compound was evaluated for binding affinity against human cloned 5-hydroxytryptamine 2C receptor in HEK 293 cells using [3H]mesulergine as the radioligand. It is filed as cell-based, HEK293.

A short description of data set [11]: Plasma Clearance measured at steady-state following iv infusion at 0.6 mg/kg/h in rats. It counts as ADME, organism-based. More on the design: route intravenous. Conditions: rat, 0.6 mg/kg/h infusion.
Data set [12] in a line: Bioavailability in rat (dose 3 mg/kg in 1% methylcellulose ). It counts as ADME, organism-based. The note with it: in vivo. The essentials:
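Oral suspension dose of 3 mg/kg in 1% methylcellulose (v/v) aq to rats (n=3). Blood levels were measured by LC/MS/MS to derive AUC/dose and bioavailability.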

In data set [13] the target is 5-hydroxytryptamine receptor 1B (Homo sapiens, UniProt P28222). Briefly: Compound was evaluated for binding affinity against human cloned 5-hydroxytryptamine 1B receptor in CHO cells using [3H]5-HT as the radioligand. It is filed as cell-based. The essentials:
as §1

In data set [14] the target is 5-hydroxytryptamine receptor 6 (Homo sapiens, UniProt P50406). Briefly: Binding affinity against human 5-hydroxytryptamine 6 receptor.
5-hydroxytryptamine receptor 6, sequence (P50406 whole entry): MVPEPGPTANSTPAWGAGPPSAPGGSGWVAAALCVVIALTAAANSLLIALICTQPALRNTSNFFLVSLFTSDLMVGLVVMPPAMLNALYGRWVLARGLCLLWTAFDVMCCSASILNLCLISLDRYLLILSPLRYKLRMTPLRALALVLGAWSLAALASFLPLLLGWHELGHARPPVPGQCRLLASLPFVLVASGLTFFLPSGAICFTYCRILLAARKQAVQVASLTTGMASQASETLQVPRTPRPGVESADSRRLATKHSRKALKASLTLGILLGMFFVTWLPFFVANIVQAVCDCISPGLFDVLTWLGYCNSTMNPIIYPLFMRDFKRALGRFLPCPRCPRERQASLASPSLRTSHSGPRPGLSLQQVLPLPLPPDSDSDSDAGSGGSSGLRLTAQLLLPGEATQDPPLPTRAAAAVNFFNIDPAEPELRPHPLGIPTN
The target in data set [15] is T5, 5-hydroxytryptamine receptor 7 (Homo sapiens, UniProt P34969). Briefly: Compound was evaluated for binding affinity against human cloned 5-hydroxytryptamine 7 receptor in HEK 293 cells using [3H]5-CT as the radioligand (n=3). It is filed as cell-based, HEK293.
T5 sequence (P34969 whole entry): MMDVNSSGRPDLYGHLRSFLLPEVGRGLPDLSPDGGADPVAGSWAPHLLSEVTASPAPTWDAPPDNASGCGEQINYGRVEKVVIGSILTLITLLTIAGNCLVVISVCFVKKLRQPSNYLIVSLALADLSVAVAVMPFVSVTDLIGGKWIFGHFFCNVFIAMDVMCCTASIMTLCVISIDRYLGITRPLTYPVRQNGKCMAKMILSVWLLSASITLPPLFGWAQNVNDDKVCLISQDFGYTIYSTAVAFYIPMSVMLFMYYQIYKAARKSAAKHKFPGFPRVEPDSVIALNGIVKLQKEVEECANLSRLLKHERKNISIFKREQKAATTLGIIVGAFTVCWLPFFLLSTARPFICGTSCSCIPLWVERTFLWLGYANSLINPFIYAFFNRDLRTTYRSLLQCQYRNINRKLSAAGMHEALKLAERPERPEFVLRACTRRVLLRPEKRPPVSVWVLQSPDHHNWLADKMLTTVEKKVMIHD
Data set [16] deals with T5, 5-hydroxytryptamine receptor 7. The data set can be described thus: Displacement of [3H]-5-CT from human 5-hydroxytryptamine 7 receptor expressed in HEK-293 cells. It is filed as cell-based, HEK293. On the technique in general: Loss of bound radioactivity is the signal in a displacement assay; it reports binding, not function.
The nature of data set [17]: Bioavailability in rat (dose 10 mg/kg in 10% Encapsin and 2% DMSO p.o.). The note with it: in vivo, po.
Data set [18] deals with Rattus norvegicus. Briefly: Pharmacokinetic property( plasma concentration) was determined upon 10 mg/kg in 1% methylcellulose peroral administration in rats. Also on record: dose 10 mg/kg, route oral. The note with it: in vivo, po. It is filed as ADME, organism-based.
Data set [19] can be described thus: Bioavailability was determined upon 10 mg/kg in 1% methylcellulose peroral administration in rats. It counts as ADME, organism-based. The note with it: rat, in vivo, po. The method, boiled down:
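Rats were given 10 mg/kg orally as a suspension in 1% methylcellulose (v/v) aq (n=3). Blood drug levels were determined by LC/MS/MS, and AUC/dose and bioavailability were derived from them.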

5-hydroxytryptamine receptor 2B, sequence (P41595 whole entry): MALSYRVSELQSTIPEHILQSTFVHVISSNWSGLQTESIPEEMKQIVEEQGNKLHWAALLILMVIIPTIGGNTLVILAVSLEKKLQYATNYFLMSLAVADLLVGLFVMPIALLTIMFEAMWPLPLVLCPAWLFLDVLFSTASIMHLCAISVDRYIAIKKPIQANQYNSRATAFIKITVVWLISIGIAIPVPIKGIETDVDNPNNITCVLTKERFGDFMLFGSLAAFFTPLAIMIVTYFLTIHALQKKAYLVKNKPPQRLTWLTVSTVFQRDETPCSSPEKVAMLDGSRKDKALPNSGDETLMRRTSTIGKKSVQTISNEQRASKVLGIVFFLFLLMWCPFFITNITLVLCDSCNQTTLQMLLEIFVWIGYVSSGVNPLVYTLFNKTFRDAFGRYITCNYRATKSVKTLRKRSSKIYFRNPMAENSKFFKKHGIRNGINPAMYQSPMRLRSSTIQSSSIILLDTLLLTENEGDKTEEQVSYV
D(2) dopamine receptor, sequence (P14416 whole entry): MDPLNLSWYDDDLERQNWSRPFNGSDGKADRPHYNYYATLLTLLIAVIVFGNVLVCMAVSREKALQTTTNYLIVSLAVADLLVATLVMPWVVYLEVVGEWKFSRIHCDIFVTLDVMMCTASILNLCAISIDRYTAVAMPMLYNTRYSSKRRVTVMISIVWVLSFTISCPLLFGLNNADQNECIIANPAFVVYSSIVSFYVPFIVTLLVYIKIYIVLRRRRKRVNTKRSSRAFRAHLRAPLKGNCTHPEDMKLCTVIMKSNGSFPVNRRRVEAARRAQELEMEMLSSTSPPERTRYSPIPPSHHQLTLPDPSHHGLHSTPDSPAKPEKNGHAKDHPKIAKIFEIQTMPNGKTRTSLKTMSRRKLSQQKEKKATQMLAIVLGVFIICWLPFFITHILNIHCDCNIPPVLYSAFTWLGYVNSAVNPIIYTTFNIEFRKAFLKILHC
5-hydroxytryptamine receptor 1E, sequence (P28566 whole entry): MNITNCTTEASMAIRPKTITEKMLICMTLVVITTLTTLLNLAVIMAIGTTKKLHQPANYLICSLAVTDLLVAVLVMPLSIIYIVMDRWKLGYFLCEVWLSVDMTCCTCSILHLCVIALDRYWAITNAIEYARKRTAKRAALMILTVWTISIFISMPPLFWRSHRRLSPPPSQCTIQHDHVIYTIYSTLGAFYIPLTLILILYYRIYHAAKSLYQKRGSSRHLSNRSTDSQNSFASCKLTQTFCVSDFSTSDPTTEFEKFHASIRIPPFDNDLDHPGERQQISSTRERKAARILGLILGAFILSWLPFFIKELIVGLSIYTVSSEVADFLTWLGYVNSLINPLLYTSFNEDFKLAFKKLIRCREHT
5-hydroxytryptamine receptor 1B, sequence (P28222 whole entry): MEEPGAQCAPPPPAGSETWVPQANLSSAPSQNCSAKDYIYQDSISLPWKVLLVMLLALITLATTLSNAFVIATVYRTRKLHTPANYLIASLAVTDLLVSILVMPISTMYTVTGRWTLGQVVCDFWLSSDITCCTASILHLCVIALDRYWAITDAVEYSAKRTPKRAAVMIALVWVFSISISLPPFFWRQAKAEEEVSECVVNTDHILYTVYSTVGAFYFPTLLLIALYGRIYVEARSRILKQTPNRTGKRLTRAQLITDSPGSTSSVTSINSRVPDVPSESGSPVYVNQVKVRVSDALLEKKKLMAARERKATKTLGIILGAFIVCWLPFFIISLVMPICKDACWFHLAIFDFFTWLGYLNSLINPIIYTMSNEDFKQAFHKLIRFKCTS
5-hydroxytryptamine receptor 4, sequence (Q13639 whole entry): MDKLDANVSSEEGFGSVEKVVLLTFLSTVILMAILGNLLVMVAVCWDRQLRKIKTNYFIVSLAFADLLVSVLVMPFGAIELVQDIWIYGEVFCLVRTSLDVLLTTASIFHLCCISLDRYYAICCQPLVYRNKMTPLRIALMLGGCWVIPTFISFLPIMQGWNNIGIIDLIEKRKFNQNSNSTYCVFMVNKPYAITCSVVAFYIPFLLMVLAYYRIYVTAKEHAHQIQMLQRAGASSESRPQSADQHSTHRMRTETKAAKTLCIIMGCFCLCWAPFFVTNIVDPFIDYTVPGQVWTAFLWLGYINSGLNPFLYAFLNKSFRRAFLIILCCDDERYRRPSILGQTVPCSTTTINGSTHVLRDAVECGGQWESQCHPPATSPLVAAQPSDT
5-hydroxytryptamine receptor 1D, sequence (P28221 whole entry): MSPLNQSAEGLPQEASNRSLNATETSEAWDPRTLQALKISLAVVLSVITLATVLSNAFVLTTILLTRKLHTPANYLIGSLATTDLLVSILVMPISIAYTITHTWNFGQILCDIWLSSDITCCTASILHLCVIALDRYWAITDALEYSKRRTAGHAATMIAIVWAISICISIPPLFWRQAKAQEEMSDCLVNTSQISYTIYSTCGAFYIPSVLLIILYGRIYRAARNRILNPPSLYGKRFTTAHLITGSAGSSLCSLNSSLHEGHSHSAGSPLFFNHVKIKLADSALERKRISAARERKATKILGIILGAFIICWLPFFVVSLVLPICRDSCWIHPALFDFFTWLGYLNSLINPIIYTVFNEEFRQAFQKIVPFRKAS

Take `COc1ccc(S(=O)(=O)Nc2cc(Cl)cc(Cl)c2Cl)cc1N1CCNCC1`: the Ki in data set [1] was 3.98 µM; in [2], over 3.16 µM; on D(3) dopamine receptor, over 3.98 µM; in [3], over 3.98 µM; in [4], 2 µM; in data set [5] it was over 10 µM. Moreover, the Ki is over 10 µM in [6]; over 10 µM in data set [7]; over 10 µM in data set [9]; over 10 µM on D(2) dopamine receptor; 1 µM in data set [10]; over 10 µM in [13]. Further, the inhibition constant (Ki) in data set [14] and in data set [15] was 0.002 µM in each case. In addition, in the data set listed under Rattus norvegicus [8], the Distribution ratio was found to be 0.02. In addition, the clearance in [11] was 2 mL/min/kg. In addition, the bioavailability in data set [12] is over 80%.

On to `COc1ccc(S(=O)(=O)Nc2cc(Br)cc(F)c2Br)cc1N1CCNCC1`, for which the Ki was over 6.31 µM in data set [1]; over 10 µM in data set [16]; over 3.98 µM in data set [2]; over 5.01 µM on D(3) dopamine receptor; over 7.94 µM in [3]; over 3.98 µM in data set [4]. The Ki in data set [5] is over 10 µM; in data set [6], over 10 µM; in data set [7], over 7.94 µM; in data set [9], over 5.01 µM; at D(2) dopamine receptor, over 5.01 µM; in data set [10], over 5.01 µM. Also, the Ki in [13] is over 3.98 µM. This compound also returned a bioavailability in [17] of 65%. Besides, the clearance in data set [11] is 14 mL/min/kg.

Turning to `COc1ccc(S(=O)(=O)Nc2cc(Cl)cc(Cl)c2)cc1N1CCNCC1`, the Distribution ratio in the data set filed under Rattus norvegicus [8] turned out to be 0.02. Moreover, the AUC with Rattus norvegicus [18] was 450 uM min uM-1. For the same compound, the clearance in data set [11] came out at 4 mL/min/kg. In data set [19], this compound yielded a bioavailability of 51%. This compound gave a Ki in [14] of 0.000631 µM.

Turning to `COc1ccc(NS(=O)(=O)c2sc3ccc(Cl)cc3c2C)cc1N1CCNCC1`, the bioavailability in data set [17] was 82%. The clearance in data set [11] was 8 mL/min/kg.
